According to ChEMBL document CHEMBL1130209, “A novel series of 2,5-substituted tryptamine derivatives as vascular 5HT1B/1D receptor antagonists” (J Med Chem, 1997):

Assays:
[1] = molecular target: T1, 5-hydroxytryptamine receptor 1A (Rattus norvegicus, UniProt P19327); test: Affinity pKi for 5-hydroxytryptamine 1A receptor was measured in rat cortex homogenates.; assay type: tissue-based
T1 sequence (P19327 whole entry): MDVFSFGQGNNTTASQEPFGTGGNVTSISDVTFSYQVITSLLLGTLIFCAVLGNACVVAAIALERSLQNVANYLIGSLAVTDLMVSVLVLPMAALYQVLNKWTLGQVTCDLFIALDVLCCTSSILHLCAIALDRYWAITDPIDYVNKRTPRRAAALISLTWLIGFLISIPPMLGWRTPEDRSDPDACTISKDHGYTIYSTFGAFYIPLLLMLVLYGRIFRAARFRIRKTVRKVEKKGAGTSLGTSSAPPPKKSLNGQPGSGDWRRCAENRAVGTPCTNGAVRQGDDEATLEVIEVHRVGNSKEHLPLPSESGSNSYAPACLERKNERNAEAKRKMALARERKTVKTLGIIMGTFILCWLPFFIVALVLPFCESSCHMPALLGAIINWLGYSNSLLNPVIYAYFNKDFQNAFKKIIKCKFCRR
Outline: (§1)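 Competition binding with rat cortex homogenate: radioligand near its KD plus a wide range of test drug concentrations in duplicate, 30 min at 27 °C. Buffer 50 mM TRIS-HCl, 5 mM CaCl₂, 0.1% (w/v) ascorbate, 10 mM pargyline. Nonspecific binding defined with excess cold 5HT. Rapid filtration with ice-cold buffer wash, liquid scintillation count. pKi is the mean of at least three estimates.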

[2] = molecular target: 5-hydroxytryptamine receptor 1B (Homo sapiens) (UniProt P28222); test: Dissociation equilibrium constant against the vascular 5-hydroxytryptamine 1B like receptor in the rabbit saphenous vein; assay type: tissue-based; settings: Oryctolagus cuniculus, target entry is the homologue from another species
Outline: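 Saphenous vein rings (4–5 mm) from male New Zealand white rabbits, killed with pentobarbitone 80 mg/kg iv and exsanguination, mounted on tungsten wires. Phenoxybenzamine 0.3 μM for 30 min, washed out, 1 μM 5HT viability check. Cumulative 5HT curve, then after 60 min recovery a test compound curve. Non-agonists tested as 5HT antagonists, giving apparent pKB.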

[3] = molecular target: 5-hydroxytryptamine receptor 2A (Homo sapiens) (UniProt P28223); test: Dissociation equilibrium constant against the vascular 5-hydroxytryptamine 2A receptor in the rabbit […] aorta; assay type: tissue-based; settings: Oryctolagus cuniculus, target entry is the homologue from another species
[4] = molecular target: 5-hydroxytryptamine receptor 7 (Homo sapiens) (UniProt P34969); test: The dissociation equilibrium constant (pKB=-log KB) of compound was determined against the vascular 5-hydroxytryptamine 7 receptor in the endothelium denuded rabbit jugular vein.; settings: Oryctolagus cuniculus; target entry is the homologue from another species
[5] = Half life of compound was determined in mouse plasma; assay type: ADME, organism-based
[6] = molecular target: T2, Adrenergic receptor alpha-1 (Rattus norvegicus, UniProt P15823+P23944+P43140); test: Affinity pKi for Alpha-1 adrenergic receptor was measured in rat cortex homogenates; assay type: tissue-based; outline: as §1
T2 sequence (P15823 whole entry): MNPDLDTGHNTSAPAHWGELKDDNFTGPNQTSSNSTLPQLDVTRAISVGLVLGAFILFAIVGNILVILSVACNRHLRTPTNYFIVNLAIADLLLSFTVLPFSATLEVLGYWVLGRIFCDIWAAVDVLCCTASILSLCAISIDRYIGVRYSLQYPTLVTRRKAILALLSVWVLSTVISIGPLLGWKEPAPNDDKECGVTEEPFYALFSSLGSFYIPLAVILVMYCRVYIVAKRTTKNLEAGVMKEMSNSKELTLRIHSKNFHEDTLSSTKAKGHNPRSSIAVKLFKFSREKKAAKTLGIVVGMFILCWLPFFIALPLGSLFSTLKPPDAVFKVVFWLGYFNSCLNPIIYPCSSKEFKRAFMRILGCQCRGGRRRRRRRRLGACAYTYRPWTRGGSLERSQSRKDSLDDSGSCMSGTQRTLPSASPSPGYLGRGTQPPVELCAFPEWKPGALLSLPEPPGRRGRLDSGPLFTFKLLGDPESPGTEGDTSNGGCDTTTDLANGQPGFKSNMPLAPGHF
T2 sequence (P23944 whole entry): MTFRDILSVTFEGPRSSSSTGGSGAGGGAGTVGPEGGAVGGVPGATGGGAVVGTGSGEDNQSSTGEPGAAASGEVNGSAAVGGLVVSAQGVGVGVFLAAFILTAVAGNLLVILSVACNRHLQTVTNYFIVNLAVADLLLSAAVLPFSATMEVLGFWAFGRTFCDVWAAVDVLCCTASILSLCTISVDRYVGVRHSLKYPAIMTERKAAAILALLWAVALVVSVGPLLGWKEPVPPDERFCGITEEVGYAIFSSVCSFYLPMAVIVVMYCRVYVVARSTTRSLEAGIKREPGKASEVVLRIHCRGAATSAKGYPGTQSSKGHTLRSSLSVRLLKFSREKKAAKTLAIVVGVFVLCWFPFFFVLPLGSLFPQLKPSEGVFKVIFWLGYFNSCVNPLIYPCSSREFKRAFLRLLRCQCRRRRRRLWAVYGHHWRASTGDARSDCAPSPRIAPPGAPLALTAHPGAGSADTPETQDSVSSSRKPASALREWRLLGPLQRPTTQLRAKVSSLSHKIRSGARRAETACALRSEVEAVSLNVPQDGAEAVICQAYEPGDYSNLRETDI
T2 sequence (P43140 whole entry): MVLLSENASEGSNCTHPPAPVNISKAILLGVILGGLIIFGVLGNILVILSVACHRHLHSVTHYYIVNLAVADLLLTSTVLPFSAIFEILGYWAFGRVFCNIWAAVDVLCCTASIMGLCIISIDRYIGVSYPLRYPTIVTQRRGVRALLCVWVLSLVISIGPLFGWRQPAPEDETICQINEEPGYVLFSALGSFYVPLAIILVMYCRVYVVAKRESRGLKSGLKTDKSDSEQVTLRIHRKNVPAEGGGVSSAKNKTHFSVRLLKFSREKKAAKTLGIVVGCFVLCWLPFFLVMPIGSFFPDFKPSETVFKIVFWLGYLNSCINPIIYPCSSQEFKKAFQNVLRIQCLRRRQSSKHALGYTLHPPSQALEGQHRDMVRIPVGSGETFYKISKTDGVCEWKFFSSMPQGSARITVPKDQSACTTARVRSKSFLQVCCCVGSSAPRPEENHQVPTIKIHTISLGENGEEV

[7] = molecular target: Adrenergic receptor alpha-1 (Homo sapiens) (UniProt P35348+P25100+P35368); test: The dissociation equilibrium constant (pKB=-log KB) of compound was determined against the Alpha-1 adrenergic receptor in the rabbit thoracic aorta; assay type: tissue-based; settings: Oryctolagus cuniculus, target entry is the homologue from another species
Outline: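 Rabbit thoracic aorta rings (3 mm) given pargyline 500 μM for 30 min and tensioned twice to 3.0 g. L-phenylephrine 10 μM checks viability and gives the reference contracture. After washout, test compound at 30 μM for 60 min, then a cumulative L-phenylephrine curve.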

[8] = molecular target: D(1A) dopamine receptor (Rattus norvegicus, UniProt P18901); test: Affinity pKi for Dopamine receptor D1 was measured in rat cortex homogenates.; assay type: tissue-based; outline: as §1
[9] = molecular target: D(2) dopamine receptor (Rattus norvegicus, UniProt P61169); test: Affinity pKi for Dopamine receptor D2 was measured in rat cortex homogenates; assay type: tissue-based; outline: as §1
[10] = Half life of compound was determined in rat plasma; assay type: ADME, organism-based
[11] = The dissociation equilibrium constant (pKB=-log KB) of compound was determined against the Muscarinic acetylcholine receptor M3 in the guinea pig trachea.; settings: Cavia porcellus

5-hydroxytryptamine receptor 2A (Homo sapiens), sequence (P28223 whole entry): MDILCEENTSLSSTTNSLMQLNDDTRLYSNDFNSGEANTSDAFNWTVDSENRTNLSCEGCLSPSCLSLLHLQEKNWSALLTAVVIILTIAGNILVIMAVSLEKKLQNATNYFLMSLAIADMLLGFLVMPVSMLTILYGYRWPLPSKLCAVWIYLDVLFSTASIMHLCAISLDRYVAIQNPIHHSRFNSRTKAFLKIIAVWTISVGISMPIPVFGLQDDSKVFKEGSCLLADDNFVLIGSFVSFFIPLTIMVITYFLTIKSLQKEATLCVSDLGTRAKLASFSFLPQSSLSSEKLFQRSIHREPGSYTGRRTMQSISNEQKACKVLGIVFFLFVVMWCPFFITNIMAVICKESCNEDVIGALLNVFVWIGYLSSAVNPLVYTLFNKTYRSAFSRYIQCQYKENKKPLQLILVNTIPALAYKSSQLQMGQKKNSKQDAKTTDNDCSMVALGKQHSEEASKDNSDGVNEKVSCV
5-hydroxytryptamine receptor 7 (Homo sapiens), sequence (P34969 whole entry): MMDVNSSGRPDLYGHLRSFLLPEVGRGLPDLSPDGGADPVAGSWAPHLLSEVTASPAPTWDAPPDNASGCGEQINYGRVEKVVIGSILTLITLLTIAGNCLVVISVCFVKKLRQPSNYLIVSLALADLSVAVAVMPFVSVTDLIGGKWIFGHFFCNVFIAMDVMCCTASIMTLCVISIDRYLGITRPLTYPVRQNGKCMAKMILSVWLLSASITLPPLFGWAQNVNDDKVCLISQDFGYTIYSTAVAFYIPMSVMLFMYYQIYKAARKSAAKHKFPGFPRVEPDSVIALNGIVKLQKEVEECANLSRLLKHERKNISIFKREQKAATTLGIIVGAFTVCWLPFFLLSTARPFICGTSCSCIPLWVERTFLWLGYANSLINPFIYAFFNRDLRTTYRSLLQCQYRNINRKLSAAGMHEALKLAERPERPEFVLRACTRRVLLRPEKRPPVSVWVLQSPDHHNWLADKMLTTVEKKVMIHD
D(2) dopamine receptor, sequence (P61169 whole entry): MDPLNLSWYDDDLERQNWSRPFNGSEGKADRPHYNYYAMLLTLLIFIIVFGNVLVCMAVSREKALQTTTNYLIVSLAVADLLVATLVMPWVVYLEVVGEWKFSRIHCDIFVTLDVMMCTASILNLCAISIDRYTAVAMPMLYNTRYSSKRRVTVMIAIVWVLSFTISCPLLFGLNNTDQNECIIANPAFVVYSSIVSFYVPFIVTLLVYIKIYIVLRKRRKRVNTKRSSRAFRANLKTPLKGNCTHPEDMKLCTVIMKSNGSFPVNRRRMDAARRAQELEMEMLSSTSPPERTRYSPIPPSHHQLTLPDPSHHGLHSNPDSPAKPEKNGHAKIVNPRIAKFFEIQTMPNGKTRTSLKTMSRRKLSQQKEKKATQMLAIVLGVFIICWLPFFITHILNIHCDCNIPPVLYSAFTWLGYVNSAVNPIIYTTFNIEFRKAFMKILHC
5-hydroxytryptamine receptor 1B (Homo sapiens), sequence (P28222 whole entry): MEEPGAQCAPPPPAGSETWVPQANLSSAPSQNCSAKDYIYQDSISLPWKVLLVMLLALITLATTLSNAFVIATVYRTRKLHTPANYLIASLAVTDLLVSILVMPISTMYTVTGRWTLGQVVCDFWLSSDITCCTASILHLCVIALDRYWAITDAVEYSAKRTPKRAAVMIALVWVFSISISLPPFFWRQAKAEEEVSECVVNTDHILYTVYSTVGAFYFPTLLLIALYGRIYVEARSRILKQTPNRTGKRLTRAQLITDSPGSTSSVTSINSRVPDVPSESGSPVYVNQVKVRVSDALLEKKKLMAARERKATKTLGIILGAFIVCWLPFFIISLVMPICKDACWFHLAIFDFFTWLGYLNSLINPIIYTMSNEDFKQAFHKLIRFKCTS
D(1A) dopamine receptor, sequence (P18901 whole entry): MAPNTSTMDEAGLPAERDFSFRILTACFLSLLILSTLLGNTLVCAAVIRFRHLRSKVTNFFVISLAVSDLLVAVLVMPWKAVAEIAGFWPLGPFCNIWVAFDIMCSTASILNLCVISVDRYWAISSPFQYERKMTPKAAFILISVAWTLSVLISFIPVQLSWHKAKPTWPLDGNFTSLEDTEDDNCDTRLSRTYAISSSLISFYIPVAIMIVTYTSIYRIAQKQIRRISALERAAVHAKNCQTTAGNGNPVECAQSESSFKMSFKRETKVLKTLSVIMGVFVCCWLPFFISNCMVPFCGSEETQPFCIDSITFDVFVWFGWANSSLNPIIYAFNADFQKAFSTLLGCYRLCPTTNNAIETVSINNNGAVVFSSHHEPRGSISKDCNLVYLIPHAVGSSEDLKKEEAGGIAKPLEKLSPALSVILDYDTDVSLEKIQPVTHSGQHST

Ki [1]: 9.33 µM
pKB [2]: 7.42
pKB [3]: 5.8
pKB [4]: 5.5
half-life [5]: 12 min
Log Ki [6]: -4.95
pKB [7]: 5.43
Ki [8]: 32.4 µM
Ki [9]: 10.7 µM
half-life [10]: 15 min
pKB [11]: < 5
SMILES: CCOC(=O)c1[nH]c2ccc(CCN3C(=O)CNC3=O)cc2c1CCN(C)C
